High-throughput results deposited in PubChem BioAssay by several laboratories.
Hits are enriched below; roughly 2.3% of the tested compounds scored in any of these assays.
CAL PDZ FP-1: untagged CAL PDZ binding inhibitors, primary screen, biochemical, fluorescence polarization, HTS; inhibition, % at 24.9 µM; AID 602252, 2012; purified CAL PDZ, TMR-peptide fluorescence polarization, 1 h; actives 0.92% (n = 300,000);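 active means mean inhibition of at least 30% with at least half of replicates also reaching 30%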
SR-BI DiI-HDL act: activators of SR-BI mediated DiI-HDL uptake, primary screen, ldlA[mSR-BI] CHO cells, DiI fluorescence; 3 h; 100 = double the neutral-control signal; actives 0.096% (n = 320,000); activation, % at 12.5 µM;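 active means mean replicate activation of at least 60% and every replicate at or above 60%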
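System: LDL receptor-deficient CHO ldlA cells overexpressing murine SR-BI | Timing: 3 h uptake period with compound, 37 °C | Medium: HEPES-buffered (25 mM, pH 7.4) F12 plus 0.5% BSA | Dosing: Single-point compound dose | Signal: Bottom-read fluorescence, 550/595 nm | Read-out: Retained DiI signal reflecting DiI-HDL uptake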
SR-BI DiI inh: inhibitors of SR-BI mediated HDL lipid uptake, primary screen, ldlA[mSR-BI] cells, fluorescence, single point; ldlA[mSR-BI] CHO cells, DiI-HDL uptake fluorescence, 3 h; Scavenger receptor class B member 1 (Mus musculus), Q61009; inhibition, % at 12.5 µM; actives 0.96% (n = 320,000);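 active means mean replicate inhibition of at least 70% and a set share of replicates each scoring 70 or more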
Target sequence (Q61009 whole entry, looked up): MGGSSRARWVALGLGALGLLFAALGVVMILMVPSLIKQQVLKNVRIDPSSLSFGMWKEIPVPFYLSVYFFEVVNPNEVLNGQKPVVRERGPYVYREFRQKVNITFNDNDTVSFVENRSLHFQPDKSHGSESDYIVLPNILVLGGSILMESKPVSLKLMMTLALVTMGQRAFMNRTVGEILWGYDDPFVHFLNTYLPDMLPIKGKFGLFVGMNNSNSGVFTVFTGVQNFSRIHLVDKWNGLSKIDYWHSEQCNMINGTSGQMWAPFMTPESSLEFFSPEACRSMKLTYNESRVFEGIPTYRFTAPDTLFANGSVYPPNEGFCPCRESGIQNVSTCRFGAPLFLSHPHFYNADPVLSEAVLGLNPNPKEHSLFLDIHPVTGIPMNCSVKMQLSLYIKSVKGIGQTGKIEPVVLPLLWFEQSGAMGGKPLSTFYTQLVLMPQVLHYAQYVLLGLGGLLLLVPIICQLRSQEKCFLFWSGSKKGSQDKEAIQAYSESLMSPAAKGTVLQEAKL
ATG4B inhibitor: ATG4B protease inhibitors, primary screen, biochemical, fluorescence, uHTS; AID 504462, 2011; actives 0.51% (n = 340,000); inhibition, % at 8.33 µM; ATG4B cleavage of LC3-PLA2, NBD-HPC fluorescence, 1 h; Cysteine protease ATG4B (Homo sapiens), Q9Y4P1; in the data active means inhibition above about 40%
CAL PDZ FP-2: CAL PDZ peptide-binding inhibitors, primary screen, biochemical, fluorescence polarization, Cer-tagged CAL PDZ, HTS | Golgi-associated PDZ and coiled-coil motif-containing protein (Homo sapiens), Q9HD26 | purified CAL PDZ, TMR-peptide fluorescence polarization, 1 h | inhibition, % at 20 µM | actives 0.02% (n = 330,000);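 active means highest replicate inhibition of at least 40%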
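Material: tagged CAL PDZ domain; buffer or medium: 25 mM sodium phosphate pH 7.4, 150 mM NaCl, TCEP, IgG, Thesit; compound dosing: single point, 20 µM; schedule: 1 h incubation at room temperature before polarization reading; measured by: FP readout, S and P plane fluorescence; read-out basis: percent inhibition from loss of millipolarization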
Numbers stand for hits; n = inactive; x = no result given; + = active, no number.

SMILES	CAL PDZ FP-1	SR-BI DiI-HDL act	SR-BI DiI inh	ATG4B inhibitor	CAL PDZ FP-2
Cc1ccc(NC(=O)CS(=O)CC(=O)N(c2ccccc2F)C(C)C(=O)NC2CCCC2)cc1 (stereo not given)	n	x	x	n	n
Cc1cc(C(=O)NNS(=O)(=O)c2cc(C(=O)O)ccc2Cl)c(C)n1-c1ccccc1	39	n	n	n	n
Cc1noc(C)c1COc1ccc(C(=O)Nc2nnc(CC(C)C)s2)cc1	n	n	82	n	n
Cn1c(=O)c2[nH]c(NN=Cc3cccc(Br)c3)nc2n(C)c1=O	n	n	n	n	n
Cc1cccc2c1-c1sc(C(=O)Nc3cccc([N+](=O)[O-])c3C)cc1CO2	n	n	73	n	n
COc1ccc(C)cc1NC(=O)C1CCN(C(=O)C2CC(=O)N(c3ccc(C)cc3)C2)CC1 (stereo not given)	n	n	89	n	n
CSc1ccc(NC(=O)NCc2ccccc2)cc1	n	n	n	n	n
CCOC(=O)C1=C(Nc2ccc(C)cc2)CC(C)(O)C(C(=O)OCC)C1c1ccccc1 (stereo not given)	n	n	n	n	n
COCCSc1ccccc1C(=O)Nc1ccc([N+](=O)[O-])cc1OC	n	n	81	n	n
CCOC(=O)N1CCN(S(=O)(=O)c2ccc(C(=O)NNc3nc4c(C)cc(C)cc4s3)cc2)CC1	x	x	x	n	x
CC(=O)c1cc(C(=O)N2CCc3c([nH]c4ccccc34)C2CC(C)C)[nH]n1 (stereo not given)	77.3	n	n	n	n
Cc1ccc(C(=O)Nc2ccc(Nc3ccccc3)cc2)cc1C	n	n	99.4	n	n
CCOc1ccc(C(C)=O)cc1COc1cccnc1[N+](=O)[O-]	n	n	n	n	n
O=[N+]([O-])c1ccccc1Nc1c2ccccc2nc2ccccc12	n	n	76.5	n	n
COc1ccc(OC)c(NC(=O)C(C)N2c3cccc4cccc(c34)S2(=O)=O)c1 (stereo not given)	73	n	n	n	n
CC(/C=N/NC(=O)c1ccccc1F)c1ccccc1 (stereo not given)	n	n	n	n	n
CCOC(=O)c1nn2c(C(F)(F)F)cc(-c3ccc(OC)cc3)nc2c1Br	x	n	104	n	n
Cc1ccc(C)c(OCCC(=O)Nc2ccc3c(c2)OCO3)c1	n	n	n	n	n
O=C(Nc1cccc2ccccc12)c1ccc(F)cc1	52	n	n	n	n
CN(Cc1ccccc1C#N)S(=O)(=O)c1cccs1	x	x	x	n	n
O=C(NCc1ccccn1)c1cn(Cc2ccccc2)nn1	104.9	n	n	n	x
CCOC(=O)N1CCN(S(=O)(=O)c2ccc(C(=O)NNc3nc4ccc(Cl)cc4s3)cc2)CC1	n	n	128	n	n
CSCCC(NC(N)=O)C(=O)NCc1ccccc1Cl (stereo not given)	38	n	n	n	x
CC(C)(C)OC(=O)CNC(=O)c1nc[nH]c1C(=O)N1CCNCC1	n	n	n	n	n
Cc1cc(=O)nc2c3ccccc3n(C(C)C(=O)Nc3c(F)c(F)c(F)c(F)c3F)n12 (stereo not given)	82	n	n	n	n
SMILES	CAL PDZ FP-1	SR-BI DiI-HDL act	SR-BI DiI inh	ATG4B inhibitor	CAL PDZ FP-2
CCOC(=O)Cc1csc(NC(=O)/C=C/c2ccc(OC)cc2)n1	32	n	n	n	n
COc1ccc(/C=C/C(=O)Nc2ccccc2C(=O)NCC(c2ccc(OC)cc2)N(C)C)cc1 (stereo not given)	n	n	n	n	n
Cc1ccccc1C(=O)NC(CC(C)C)C(=O)N1CCN(c2ccccc2)CC1 (stereo not given)	35	n	n	n	n
Cc1sc2ncn(-c3ccccc3)c(=O)c2c1C	n	n	n	n	n
COc1cc(Cl)cc(/C=C/c2ccc3cccc(O)c3n2)c1OC	n	n	n	n	n
CCN(CC)c1cc(C)c2cc(NC(=O)c3ccc(Br)o3)ccc2n1	n	n	73.3	n	x
Cc1ccc(O)c(C(=O)c2cnn(C(=O)COc3ccc(Cl)cc3)c2)c1	n	n	n	n	n
Oc1ccccc1-c1cc(-c2ccccc2)n[nH]1	n	n	n	n	n
COc1cc(Cl)c(C)cc1NC(=O)CNC(=O)Cn1cnc2ccccc2c1=O	n	n	85	n	x
COc1ccc(NC(C)=O)cc1NC(=O)C1CCCN1C(=O)c1cccs1 (stereo not given)	48	n	n	n	n
COc1cccc(/C=N/N2CCN(C3c4ccccc4-c4ccccc43)CC2)c1O	n	n	71.6	n	n
O=C(NC1CCN(Cc2ccccc2)C1)c1cc(S(=O)(=O)N2CCOCC2)ccc1Cl (stereo not given)	59	n	n	n	n
COc1ccccc1Nc1n[nH]c(=S)s1	78	n	n	n	n
CC(=O)Nc1ccc(-c2cc(NC(C)=O)n(-c3ccccc3)n2)cc1	75	n	n	n	n
COc1cc([N+](=O)[O-])ccc1NC(=O)NCc1ccco1	n	n	72	n	n
Cc1ccc(C(=O)N/C(=C/c2ccc(-c3cccc([N+](=O)[O-])c3)o2)C(=O)NC(C)(C)C)cc1	n	n	n	n	n
COc1cc(OC)cc(-c2c(-c3cccs3)c3cc(-c4ccc(OC)c(F)c4)ccc3n2C)c1	n	n	n	n	n
Nc1ccn(C2OC(COP(=O)(O)O)C(O)C2O)c(=O)n1 (stereo not given)	n	n	n	n	n
Fc1ccccc1CSc1nnc(-c2cnccn2)n1Cc1ccco1	n	n	n	n	n
CCOC(=O)CCSc1nnc(-c2cccnc2)n1-c1ccccc1OC	67	n	n	n	n
Cc1ccc(S(=O)(=O)NC(=O)N2CCCC2)cc1	n	n	n	n	n
CCNC(=O)C12CCC(C)(c3nc4cc(C)c(C)cc4nc31)C2(C)C (stereo not given)	n	n	n	n	n
Cc1ccc(C)c(OCC(=O)Nc2cc(C)on2)c1	x	x	x	n	n
CC(=O)c1cccc(NC(=O)N2CCCCCC2)c1	n	n	n	n	n
CCOC(=O)C1CCN(C(=S)Nc2cccc(C)c2C)CC1	n	n	n	n	n
Cn1c(=O)c2[nH]c(CCc3ccncc3)nc2n(C)c1=O	54.3	n	n	n	n
O=C(OC1CCOC1=O)c1ccc(Cl)c(S(=O)(=O)N2CCOCC2)c1 (stereo not given)	x	n	n	n	n
